Reference: ChEMBL document CHEMBL5038608, “Design, synthesis, and biological evaluation of novel pyrrolidinone small-molecule Formyl peptide receptor 2 agonists” (Eur J Med Chem, 2021)
Values after ≈ are worked out from the molar mass of the structure shown. Active and inactive are the calls of the source. No cut-off for these calls is given here.

Columns and labels:
[1] = target: T1, N-formyl peptide receptor 2 (Homo sapiens) (UniProt P25090); assay: Agonist activity at FPRL1 (unknown origin) expressed in CHO-K1 cells assessed as increase in calcium mobilization […] incubated for 2.5 hrs by cellular based FLIPR assay; type: functional, cell-based
T1 sequence (whole entry): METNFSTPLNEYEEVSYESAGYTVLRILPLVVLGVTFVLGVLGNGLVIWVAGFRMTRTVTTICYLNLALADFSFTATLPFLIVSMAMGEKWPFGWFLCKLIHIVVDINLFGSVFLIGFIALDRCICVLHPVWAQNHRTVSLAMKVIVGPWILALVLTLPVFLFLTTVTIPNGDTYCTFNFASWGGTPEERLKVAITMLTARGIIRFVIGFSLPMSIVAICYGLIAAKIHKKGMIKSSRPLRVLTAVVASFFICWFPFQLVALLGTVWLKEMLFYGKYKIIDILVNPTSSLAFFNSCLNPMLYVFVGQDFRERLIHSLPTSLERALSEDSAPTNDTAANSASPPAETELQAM
Summary of the method: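 CHO-K1 cells overexpressing human FPR2 (PathHunter FPRL1 line), plated at 20,000/well in F-12 with 10% FBS and held 1 h RT, then overnight at 37 °C. Calcium 6 dye loaded 2 h at 37 °C, then 30 min RT in the dark. Compounds were half-log serially diluted from 10 mM stocks in HBSS with 20 mM HEPES. Cytosolic Ca2+ rise read on FLIPR Tetra.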

[2] = target: T1, N-formyl peptide receptor 2 (Homo sapiens); assay: Agonist activity at FPRL1 (unknown origin) expressed in CHO-K1 cells assessed as stimulation of beta-arrestin recruitment […] incubated for 150 mins by beta-galactosidase based PathHunter assay; type: functional, cell-based
Summary of the method: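 PathHunter CHO-K1 FPRL1 cells carry complementing β-galactosidase fragments. Plated at 5000/well, held 1 h RT, then overnight at 37 °C. Compounds were half-log serially diluted from 10 mM stocks in PBS. Stimulation 150 min at 37 °C; W-peptide (WKYMVm, 100 nM) was the high control. Detection reagent added for 60 min RT in the dark, with chemiluminescence read-out.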

[3] = Distribution coefficient, logD of compound at pH 7.4 by shake flask method based LC-MS/MS analysis; type: physicochemical; settings: octanol/water, read-out: logD
Summary of the method: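 Shake-flask method: compound diluted from 10 mM DMSO stock into equal volumes of octanol and PBS, final concentration 100 µM. Shaken 12 h, then centrifuged. Both layers analysed in triplicate by LC-MS/MS (MRM, C8 UPLC). LogD = log10 of the octanol/buffer peak-area ratio.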

[4] = target: T2, N-formyl peptide receptor 2 (Homo sapiens, UniProt P25090); assay: Agonist activity at FPRL1 (unknown origin) expressed in CHO-K1 cells assessed as increase in calcium mobilization incubated for 2.5 hrs by cellular based FLIPR assay; type: functional, cell-based
T2 sequence (P25090 whole entry): T1 sequence (whole entry)
Summary of the method: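 CHO-K1 cells overexpressing hFPR2, plated at 20,000 cells/well in F-12 with 10% FBS and held overnight at 37 °C. Loaded with FLIPR Calcium 6 dye for 2 h at 37 °C, then 30 min at RT in the dark. Compounds were half-log serially diluted from 10 mM stocks in HBSS/20 mM HEPES. Cytosolic Ca2+ rise read on FLIPR Tetra. WKYMVm served as control.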

[5] = Microsomal stability in human liver microsomes assessed as half life at 1 uM preincubated for 5 mins followed by NADPH regenerating system addition measured after 30 mins by LC-MS/MS analysis; type: ADME, Microsome; settings: t1/2, time 35 min
Summary of the method: (§1)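 Human or mouse liver microsomes (0.2 mg/mL protein) with compound at 1 µM final, pre-incubated 5 min at 37 °C. Reaction started with NADPH generating solution and agitated at 37 °C, with samples quenched up to 30 min. Centrifuged; supernatant analysed in triplicate by LC-MS.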

[6] = Microsomal stability in mouse liver microsomes assessed as half life at 1 uM preincubated for 5 mins followed by NADPH regenerating system addition measured after 30 mins by LC-MS/MS analysis; type: ADME, Microsome; settings: t1/2, time 35 min; summary of the method: as §1
[7] = target: T2, N-formyl peptide receptor 2; assay: Agonist activity at FPRL1 (unknown origin) expressed in CHO-K1 cells assessed as stimulation of beta-arrestin recruitment incubated for 150 mins by beta-galactosidase based PathHunter assay; type: functional, cell-based
Summary of the method: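 PathHunter CHO-K1 FPRL1 cells expressing β-gal enzyme-fragment complementation, 5000 cells/well, held overnight at 37 °C. Stimulated with half-log serial dilutions of compounds (10 mM stocks in PBS) for 150 min at 37 °C. High control was WKYMVm at 100 nM. Detection reagent added for 60 min at RT in the dark, then chemiluminescence read.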

[8] = Kinetic solubility of compound in PBS at pH 7.4 by UV-VIS absorption spectrophotometry analysis; type: physicochemical; settings: for solubility kinetic: PBS, read-out: Kinetic_solubility
Summary of the method: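 A 10 mM DMSO stock was diluted into PBS pH 7.4 at a target of 200 µM (final PBS:DMSO 98:2), in triplicate. Agitated 500 rpm for 90 min, then filtered. Filtrate diluted to PBS:DMSO 80:20 and its UV absorbance compared against a 200–6.75 µM standard series to give the concentration remaining in solution.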

[9] = filed as agonist, time 0.067 hrs, in the assay text read “measured for 240 s” for “incubated for 2.5 hrs”

Structure (SMILES) | Emax [1, 9] | Emax ([2]; filed as agonist) | logD [3] | EC50 ([4]; cho-k1) | Emax ([1]; time 2.5 hrs) | half-life at 1 µM [5] | half-life at 1 µM [6] | EC50 ([7]; cho-k1) | Emax [2] | solubility kinetic [8] | EC50 ([4]; read-out: EC50) | EC50 ([7]; read-out: EC50) | Kinetic_solubility ([8]; buffer)
O=C(Nc1ccc(Br)cc1)NC1CCN(C2CCN(Cc3ccccc3)C2)C1=O (stereo in doubt; 18) | 84% | 99% |  |  |  |  |  |  |  |  |  |  | 
O=C(Nc1ccc(Br)cc1)NC1CCN(c2cnn(-c3ccccc3)c2)C1=O (configuration not stated) |  |  | > 4 | Not Active | inactive | 3.48 h | 1.78 h | Not Active | inactive |  |  |  | 
CC(C)(C)OC(=O)N1CCC(N2CCC(NC(=O)Nc3ccc(Br)cc3)C2=O)CC1 (configuration not stated) | 42% | 93% | 4.6 |  |  | 4.17 h | 0.522 h |  |  | 61 µM (≈ 29.4 µg/mL) | 730 nM | 6300 nM | 
Cn1cc(N2CCC(NC(=O)NCc3cc(F)cc(F)c3)C2=O)cn1 (configuration not stated) |  |  | 2.1 | Not Active | inactive | 9.73 h |  | Not Active | inactive |  |  |  | 
O=C(Nc1ccc(Br)cc1)NC1CCN(C2CCN(c3ncccn3)CC2)C1=O (configuration not stated) |  | 96% | 3.9 |  |  | 0.95 h | 0.733 h |  |  |  | 8 nM | 385 nM | 
O=C(Nc1ccc(Br)cc1)NC1CCN(c2ccc(F)cc2)C1=O (configuration not stated) |  |  | > 4 |  |  | > 6.67 h | 0.55 h |  |  |  | 1970 nM | 510 nM | 
O=C(Nc1ccc(Br)cc1)NC1CCN(Cc2ccccc2)C1=O (configuration not stated) |  |  | 4.4 | Not Active | inactive | 2.8 h | 2.12 h | Not Active | inactive | 75 µM (≈ 29.1 µg/mL) |  |  | 
CC(C)(C)OC(=O)N1CCC[C@H](N2CCC(NC(=O)Nc3ccc(Br)cc3)C2=O)C1 (stereo in doubt; 20) [listing 1 of 2 here] | 73% | 86% |  |  |  |  |  |  |  |  |  |  | 
N#Cc1ccc(NC(=O)NC2CCN(c3ccccc3F)C2=O)cc1 (configuration not stated) | 123% |  | 2.7 |  |  | 1.42 h | 2.87 h | Not Active | inactive |  | 15000 nM |  | 
CC(C)(C)OC(=O)N1CCC(CN2CCC(NC(=O)Nc3ccc(Br)cc3)C2=O)CC1 (configuration not stated) | 86% | 92% | > 4 |  |  | 0.317 h | 0.317 h |  |  | 53 µM (≈ 26.3 µg/mL) | 400 nM | 2160 nM | 
CC(C)(C)OC(=O)N1CCC[C@H](N2CCC(NC(=O)Nc3ccc(Br)cc3)C2=O)C1 (stereo in doubt; 20) [listing 2 of 2 here] |  |  | 4.1 |  |  |  | 0.5 h |  |  |  | 60 nM | 550 nM | 54 µM
CC(NC(=O)NC1CC(C)N(c2ccccc2)C1=O)c1ccncc1 (configuration not stated) |  |  | 2.8 | Not Active | inactive | 8.42 h | 2.52 h | Not Active | inactive |  |  |  | 
CC(C)(C)OC(=O)N1CC(N2CCC(NC(=O)Nc3ccc(Br)cc3)C2=O)C1 (configuration not stated) | 67% | 103% | > 4 |  |  | 1.88 h | 1.87 h |  |  | 222 µM (≈ 101 µg/mL) | 410 nM | 2350 nM | 
Cc1nn(-c2ccccc2)c(C)c1N1CCC(NC(=O)Nc2ccc(Br)cc2)C1=O (configuration not stated) | 150% | 95% | 4.6 |  |  | 3.15 h | 0.633 h |  |  | 57 µM (≈ 26.7 µg/mL) | 280 nM | 400 nM | 
